Source: PubChem
LMPTP inh: LMPTP (human) inhibition; recombinant LMPTP-A, OMFP fluorogenic substrate, fluorescence intensity; P24666; 360,000 compounds, 0.22% hits; inhibition, % at 20 µM; AID 651560;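 active = compounds that cut the enzyme signal by at least half of the control window in the single-dose screen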
Target sequence (P24666 whole entry, looked up): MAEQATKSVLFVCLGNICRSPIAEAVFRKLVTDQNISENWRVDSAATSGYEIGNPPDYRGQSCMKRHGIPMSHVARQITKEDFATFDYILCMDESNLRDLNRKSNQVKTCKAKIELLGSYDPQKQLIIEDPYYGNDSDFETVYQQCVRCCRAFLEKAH
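Test system – LMPTP-A enzyme · Amount – LMPTP-A at 0.625 nM final in the reaction · Buffer or medium – Bis-Tris pH 6.0, DTT, detergent · Reagent – OMFP 400 µM · Doses – single 20 µM dose · Schedule – reaction 50 min, room temperature, dark · Detection – fluorescence intensity of OMFP turnover product · Evaluation – percent inhibition versus substrate-only and uninhibited controls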
STEP block: blocks human striatal-enriched tyrosine phosphatase | P54829 | recombinant STEP, OMFP fluorogenic substrate, fluorescence | inhibition, % at 20 µM | 360,000 compounds, 0.25% hits | AID 588621;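 active = inhibition at 20 µM, scaled per plate between control wells, above about 37%, limit read from the data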
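Assay system: isolated STEP enzyme / Timing: 20 min at room temperature, dark / Doses: 20 µM, 1% DMSO / Technique: fluorescence intensity, excitation 480 nm, emission 540 nm / Reagent: fluorogenic phosphatase substrate OMFP at 25 µM final / Measure: percent inhibition scaled to no-enzyme and uninhibited-enzyme controls, plate-pattern corrected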
SUMO1-SIM PPI: alters human SUMO1 binding to SIM partners | 360,000 compounds, 0.33% hits | inhibition, % at 20 µM | SUMO1 binding to a labelled peptide, TR-FRET, 1 h | P63165; in the data active = inhibition above about 37%
Target sequence (P63165 whole entry, looked up): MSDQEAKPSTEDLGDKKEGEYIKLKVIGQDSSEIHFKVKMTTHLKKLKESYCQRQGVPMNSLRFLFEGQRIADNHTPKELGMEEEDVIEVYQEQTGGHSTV
DNMT1 inh: DNMT1 (human) enzyme inhibition | P26358 | DNMT1 molecular beacon, Hinp1I cleavage, fluorescence | inhibition (reported as % activation of signal), % at 10 µM | 360,000 compounds, 0.83% hits; in the data active = inhibition above about 50%
NadD block: inhibitors of Staphylococcus aureus NadD | AID 602399 | inhibition, % at 20 µM | purified NadD enzyme, colorimetric absorbance read-out | 360,000 compounds, 0.78% hits; in the data active = inhibition above about 26%
Scp-1 inhibitor: blocks human Scp-1 phosphatase activity; Q9GZU7; Recombinant Scp1, phosphopeptide, malachite green phosphate absorbance; inhibition, % at 20 µM; 340,000 compounds, 0.88% hits; AID 493091;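 active = inhibition above about 50% at 20 µM, limit read from the data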
Target sequence (Q9GZU7 76-261 limits assumed): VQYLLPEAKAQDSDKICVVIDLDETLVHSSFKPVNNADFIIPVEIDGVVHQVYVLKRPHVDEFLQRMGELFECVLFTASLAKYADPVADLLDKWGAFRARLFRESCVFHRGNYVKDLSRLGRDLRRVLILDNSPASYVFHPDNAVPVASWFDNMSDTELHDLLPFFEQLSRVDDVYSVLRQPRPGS
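Test system: SCP-1 phosphatase catalytic domain, residues 76-261; measured by: colorimetric phosphate reagent with accelerator and stabiliser, absorbance at 630 nm; timing: enzyme reaction 45 min at room temperature, colour 5 min, stabilisation 30 min; also added: Phosphorylated 17-residue peptide substrate; compound dosing: one concentration, 20 µM, with 1.0% DMSO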
Scp-1 conf: Scp-1 (human) inhibition, single-dose confirmed. shares compounds with Scp-1 inhibitor. recombinant SCP-1 catalytic domain, phosphate release, malachite green absorbance. inhibition, % at 20 µM. 2,500 compounds, 61% hits
MG interference: counter-screen for Scp-1 inhibitors: colorimetric interference; AID 540313; apparent inhibition (interference), % at 20 µM; shares compounds with Scp-1 inhibitor; Colorimetric interference counterscreen, malachite green absorbance 630 nm; 2,500 tested, under 10 active;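 note: compounds added after enzyme reaction finished so only phosphate colour detection is probed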
Scp-1 Tm shift: validation of human Scp-1 inhibitors by thermal shift binding | AID 540329 | 1,500 compounds, 25% hits | thermal shift relative to vanadate control, % at 40 µM | shares compounds with Scp-1 inhibitor | Recombinant SCP1, Sypro Orange thermal shift Tm;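 active = substances whose mean melting-temperature shift, as a percentage of the reference inhibitor's shift, reaches about 5.3%, limit read from the data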
DNMT1 interf DR: beacon fluorescence artifact, dose response counter-screen | 200 tested, under 10 active | shares compounds with DNMT1 inh | molecular beacon fluorescence, spectral interference counter-screen | IC50, µM; call rule not given here
DNMT1 confirm: DNMT1 inhibition confirmation, single concentration | inhibition, % at 10 µM | DNMT1 molecular beacon HinP1I cleavage, fluorescence | shares compounds with DNMT1 inh | 2,300 compounds, 8% hits | AID 602385;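 active = average inhibition of at least 30% in the single-concentration confirmation test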
Beacon interf: beacon fluorescence artifact counter-screen; shares compounds with DNMT1 inh; DNMT1 molecular beacon spectral interference counterscreen, fluorescence 485/520; activation (fluorescence interference), % at 10 µM; 2,300 compounds, 1% hits;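 active = activation of at least 30% at 10 µM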;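 note: DNMT1 catalytic domain with a HinP1I cleavage step and a FAM/dabcyl DNA beacon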
Numbers stand for hits; - = inactive; . = no result given. Sampled rows, rich in hits. Any-hit rate of the full collection: about 2.4%.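 Rule for the calls, unless noted: active = inhibition of at least 30% at 20 µM; inactive = the rest.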

SMILES | LMPTP inh | STEP block | SUMO1-SIM PPI | DNMT1 inh | NadD block | Scp-1 inhibitor | Scp-1 conf | MG interference | Scp-1 Tm shift | DNMT1 confirm | Beacon interf | others
O=C1Nc2ccccc2SC(c2ccccc2)C1O (stereo unspecified) | - | - | - | 99 | - | 74 | 64 | - | 6.6 | - | -
CC(=O)NS(=O)(=O)c1ccc(NC(=O)c2ccccc2F)cc1 | - | - | - | - | - | - | . | . | . | . | .
COc1ccc2nc(N/C(N)=N/C(=S)Nc3cccc(C)c3)nc(C)c2c1 | - | - | - | - | - | - | . | . | . | . | .
O=C(Nc1nccs1)c1cc(-c2ccco2)nc2ccccc12 | - | - | - | 55 | - | 50 | 60 | - | 8.6 | - | -
NS(=O)(=O)c1ccc(CNC(=O)/C=C/c2ccco2)cc1 | - | - | - | 90 | - | 84 | 70 | - | - | - | -
Cc1ccc(C(=O)Nc2sc3c(c2C(=O)NCc2ccco2)CCCC3)cc1 | - | - | - | - | - | - | . | . | . | . | .
CCc1nc(N)nc(N)c1-c1ccc(NCCN)c([N+](=O)[O-])c1 | . | - | - | - | - | - | . | . | . | . | .
CC(Cc1c[nH]c2ccccc12)C(=O)NCc1ccco1 (stereo unspecified) | - | - | 60 | 74 | - | 103 | 60 | - | - | - | -
Cc1ccc(CSCC(=O)N/N=C/c2ccc(OCC(=O)Nc3ccc(C)cc3)cc2)cc1 | - | - | - | 69 | - | 112 | 80 | - | - | - | -
COc1ccc(O)c(/C=N/NC(=O)c2c(C)nnn2-c2nonc2N)c1 | - | 68 | - | 96 | - | 100 | 86 | - | - | - | -
COc1ccc(C(=O)NCC(=O)Nc2ccc(-c3ccccc3)cc2)cc1 | - | - | - | 53 | - | 95 | 84 | - | - | - | -
Cc1cc(C(=O)N2CCCC(C(=O)c3ccc(Oc4ccccc4)cc3)C2)n[nH]1 (stereo unspecified) | - | - | - | - | - | - | . | . | . | . | .
Cc1ccccc1Nc1nnc(SCC(=O)NC(=O)NCc2ccco2)s1 | - | - | - | 90 | - | 84 | 61 | - | - | - | -
COC(C(=O)NNS(=O)(=O)c1ccccc1[N+](=O)[O-])c1ccccc1 (stereo unspecified) | - | - | - | - | - | - | . | . | . | . | .
Cc1nnc(SCC(=O)NC(=O)NCc2ccco2)n1Cc1ccccc1 | - | - | - | 66 | - | 87 | 63 | - | - | - | -
Cc1ccc(NC(=O)C2CCN(S(=O)(=O)c3c(C)noc3/C=C/c3ccco3)CC2)nc1 | - | - | - | - | - | - | . | . | . | . | .
COc1ccc(NC(=O)/C(C#N)=C\c2ccc(Br)o2)cc1 | - | - | - | 79 | - | 94 | 58 | - | - | - | -
CC(=O)Nc1ccc(-c2ccc3nnc(C)n3n2)cc1 | - | - | - | - | - | - | . | . | . | . | .
C/C=C/C=C/C(=O)[C@@H]1[C@@H]([C@]2(C)OC(=O)C(C)=C2O)[C@H]2/C(=C(O)/C=C/C=C/C)C(=O)[C@]1(C)C(=O)C2(C)O (stereo partly specified) | - | - | - | 85 | - | 72 | 51 | - | 11 | 61 | - | DNMT1 interf DR=-
CC(C)c1ccc(NC(=O)N2CCc3ccccc3C2)cc1 | - | - | - | - | - | - | . | . | . | . | .
NC(=O)c1c(NC(=O)CSc2nnc(-c3ccco3)n2-c2ccccc2)sc2c1CCC2 | - | - | - | 86 | - | 76 | 75 | - | - | - | -
CN1CCN(C(=O)C2CCC(=O)N(Cc3cccc(C(F)(F)F)c3)C2)CC1 (stereo unspecified) | - | - | - | - | - | - | . | . | . | . | .
O=C(CSc1nnc(COc2ccccc2Cl)o1)NC(=O)NCc1ccco1 | - | - | - | 72 | - | 76 | 44 | - | - | - | -
Cc1cc(NC(=O)CSc2sc3c(O)cc(=O)[nH]c3c2C#N)ccc1Br | - | - | - | 61 | - | 59 | 52 | - | 17 | - | -
O=C(CSc1nccc(=O)[nH]1)NCc1ccco1 | - | - | - | 77 | - | 93 | 69 | - | - | - | -
SMILES | LMPTP inh | STEP block | SUMO1-SIM PPI | DNMT1 inh | NadD block | Scp-1 inhibitor | Scp-1 conf | MG interference | Scp-1 Tm shift | DNMT1 confirm | Beacon interf | others
O=C(O)CN1C(=O)/C(=C2\SC(=S)N(C(Cc3ccccc3)C(=O)O)C2=O)c2ccccc21 (stereo unspecified) | - | - | - | - | - | - | . | . | . | . | .
CN1CCN(C(=O)c2cnn(-c3ccccc3)c2NC(=O)c2cccs2)CC1 | - | - | - | - | - | - | . | . | . | . | .
O=C(Nc1ccc2c(c1)OCO2)c1cc(-c2cccc(O)c2)on1 | - | - | - | - | - | - | . | . | . | . | .
CCc1ccc(/C(C)=N/NC(=O)CNC(=O)/C=C/c2ccco2)cc1 | - | - | 108 | 92 | - | 94 | 65 | - | - | 69 | - | DNMT1 interf DR=-
Cc1ccc(S(=O)(=O)N2Cc3ccccc3CC2C(=O)Nc2ccc3c(c2)OCO3)cc1 (stereo unspecified) | - | - | - | 66 | - | 70 | 57 | - | - | - | -
O=C(NCCN1CCNC1=O)C1CCC(=O)N(CCc2ccccc2)C1 (stereo unspecified) | - | - | - | - | - | - | - | - | . | . | .
O=C(CSc1nnc(Nc2ccccc2F)s1)NCc1ccco1 | - | - | - | 76 | - | 83 | 63 | - | - | - | -
C=C(C)C(=O)Nc1cccc(C2=NOC3(C2)C[C@@H](C(N)=O)N(C(=O)c2cc([N+](=O)[O-])cc([N+](=O)[O-])c2C)C3)c1 (stereo partly specified) | - | - | 46 | 96 | - | 70 | 64 | - | - | - | -
O=C(O)c1cc(-c2cc3ccccc3o2)nn1-c1ccccc1 | - | - | - | - | - | - | . | . | . | . | .
CCOc1ccc(NC(=S)NC(=O)C2CCCC2)cc1 | - | - | - | - | - | - | . | . | . | . | .
O=C(COC(=O)c1cc([N+](=O)[O-])ccc1N1CCOCC1)Nc1c(Cl)cccc1Cl | - | - | - | - | - | - | . | . | . | . | .
N/C(=N/OS(=O)(=O)c1ccc([N+](=O)[O-])cc1)c1ccncc1 | - | - | - | - | - | - | . | . | . | . | .
Cc1nc(SCC(=O)O)c(C#N)c2c1CCCC2 | - | - | - | 58 | - | 96 | 70 | - | - | - | -
